Columns and labels:
[1] = target: T1, Histone deacetylase 8 (Homo sapiens, UniProt Q9BY41); experiment: Inhibition of HDAC8 (unknown origin)
T1 sequence (Q9BY41 whole entry): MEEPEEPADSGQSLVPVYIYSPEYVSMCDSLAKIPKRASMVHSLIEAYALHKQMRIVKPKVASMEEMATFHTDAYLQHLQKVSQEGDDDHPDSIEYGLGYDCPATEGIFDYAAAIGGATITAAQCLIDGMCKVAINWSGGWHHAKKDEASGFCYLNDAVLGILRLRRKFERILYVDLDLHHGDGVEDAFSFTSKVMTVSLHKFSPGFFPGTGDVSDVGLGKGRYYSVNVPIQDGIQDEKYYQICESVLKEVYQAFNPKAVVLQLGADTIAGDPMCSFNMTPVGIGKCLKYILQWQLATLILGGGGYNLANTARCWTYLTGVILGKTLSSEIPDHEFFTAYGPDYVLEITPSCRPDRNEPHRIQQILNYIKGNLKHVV

[2] = target: T2, Protein deacetylase HDAC6 (Homo sapiens, UniProt Q9UBN7); experiment: Binding affinity to recombinant human HDAC6 by BLI assay
T2 sequence (Q9UBN7 whole entry): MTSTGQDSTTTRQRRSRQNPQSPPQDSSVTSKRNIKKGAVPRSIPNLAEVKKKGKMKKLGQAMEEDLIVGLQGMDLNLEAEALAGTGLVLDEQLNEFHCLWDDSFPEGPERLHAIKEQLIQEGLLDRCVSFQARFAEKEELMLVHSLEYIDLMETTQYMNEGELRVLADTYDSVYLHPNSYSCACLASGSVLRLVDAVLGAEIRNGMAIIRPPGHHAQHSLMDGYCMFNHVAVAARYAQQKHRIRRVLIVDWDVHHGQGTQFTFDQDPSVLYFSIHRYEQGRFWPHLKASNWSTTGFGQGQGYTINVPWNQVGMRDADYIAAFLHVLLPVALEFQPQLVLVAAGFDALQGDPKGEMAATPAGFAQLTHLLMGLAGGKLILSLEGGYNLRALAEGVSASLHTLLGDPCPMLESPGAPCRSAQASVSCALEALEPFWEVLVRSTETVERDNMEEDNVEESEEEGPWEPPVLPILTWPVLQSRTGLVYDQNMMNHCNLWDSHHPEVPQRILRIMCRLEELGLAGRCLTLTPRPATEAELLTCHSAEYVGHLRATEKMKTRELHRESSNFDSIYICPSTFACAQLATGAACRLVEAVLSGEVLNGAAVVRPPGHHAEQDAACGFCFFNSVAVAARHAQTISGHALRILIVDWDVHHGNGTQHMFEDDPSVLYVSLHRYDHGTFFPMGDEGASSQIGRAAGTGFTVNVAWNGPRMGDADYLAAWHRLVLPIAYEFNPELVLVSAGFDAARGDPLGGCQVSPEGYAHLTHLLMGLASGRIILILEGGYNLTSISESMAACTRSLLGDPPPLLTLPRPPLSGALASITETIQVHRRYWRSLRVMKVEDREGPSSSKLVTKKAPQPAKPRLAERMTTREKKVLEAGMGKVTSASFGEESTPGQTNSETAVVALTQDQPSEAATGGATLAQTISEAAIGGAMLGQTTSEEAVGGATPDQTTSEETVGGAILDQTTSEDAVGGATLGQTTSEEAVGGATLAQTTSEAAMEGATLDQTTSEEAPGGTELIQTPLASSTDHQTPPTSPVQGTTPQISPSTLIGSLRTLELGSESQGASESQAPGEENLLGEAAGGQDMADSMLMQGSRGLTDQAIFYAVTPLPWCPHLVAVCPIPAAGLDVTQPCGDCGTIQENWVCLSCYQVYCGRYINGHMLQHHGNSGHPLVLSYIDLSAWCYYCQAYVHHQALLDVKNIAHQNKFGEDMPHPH

[3] = system: MGC-803; experiment: Induction of apoptosis in human MGC803 cells assessed as viable cells at 4 uM measured after 48 hrs by Annexin-V FITC/PI staining based flow cytometry (reference value: 92.33%); format: functional; conditions: read-out: Activity
[4] = target: T2, Protein deacetylase HDAC6; experiment: Inhibition of recombinant full length human HDAC6 expressed in baculovirus infected Sf9 cells using Z-(Ac)-Lys-AMC as substrate incubated for 40 mins by fluorescence based assay
[5] = Acute toxicity in C57BL/6 mouse assessed as mortality at 2 g/kg, po administered via gavage measured up to 14 days; format: organism-based; conditions: in vivo, 2000 mg/kg, 336 h, time <=14 day
How it was run: (§1)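 Mice aged 8-10 weeks, 20 females and 20 males, split into two groups: vehicle control (0.5% CMC-Na) or a single oral gavage dose of 2000 mg/kg. Animals were fed and observed normally for 14 days, recording body weight, mortality and behaviour. Heart, liver, spleen, lung and kidney sections were then fixed, embedded and H&E stained.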

[6] = Acute toxicity in C57BL/6 mouse assessed as kidney tissue damage at 2 g/kg, po administered via gavage measured up to 14 days by HE staining based assay; format: organism-based; conditions: in vivo, 2000 mg/kg, 336 h, time <=14 day; how it was run: as §1
[7] = target: T3, Histone deacetylase 1 (Homo sapiens, UniProt Q13547); experiment: Inhibition of recombinant human HDAC1 using Z-(Ac)-Lys-AMC as substrate incubated for 40 mins by fluorescence based assay
[8] = Acute toxicity in C57BL/6 mouse assessed as heart tissue damage at 2 g/kg, po administered via gavage measured up to 14 days by HE staining based assay; format: organism-based; conditions: in vivo, 2000 mg/kg, 336 h, time <=14 day; how it was run: as §1
[9] = Acute toxicity in C57BL/6 mouse assessed as change in body weight at 2 g/kg, po administered via gavage measured up to 14 days; format: organism-based; conditions: in vivo, 2000 mg/kg, 336 h, time <=14 day; how it was run: as §1
[10] = system: MGC-803; experiment: Antiproliferative activity against human MGC803 cells incubated for 72 hrs by MTT assay; format: functional, cell-based; conditions: MGC-803, 72 h
[11] = target: T3, Histone deacetylase 1; conditions: dose 100.0 nM, time 40.0 min
[12] = system: MGC-803; experiment: Induction of apoptosis in human MGC803 cells assessed as necrotic cells at 8 uM measured after 48 hrs by Annexin-V FITC/PI staining based flow cytometry (reference value: 4.74%); format: functional
[13] = Acute toxicity in C57BL/6 mouse assessed as behavioral abnormalities at 2 g/kg, po administered via gavage measured up to 14 days; format: organism-based; conditions: in vivo, 2000 mg/kg, 336 h, time <=14 day; how it was run: as §1
[14] = system: MGC-803; experiment: Induction of apoptosis in human MGC803 cells assessed as late apoptotic cells at 4 uM measured after 48 hrs by Annexin-V FITC/PI staining based flow cytometry (reference value: 2.74%); format: functional
[15] = system: MGC-803; experiment: Inhibition of cell invasion in human MGC803 cells after 72 hrs by transwell assay; format: functional, cell-based; conditions: dose 2-8 µM
How it was run: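 Matrigel-coated transwell: cells in upper chamber with 1% FBS medium, 20% FBS medium below, compound added, 72 h. Cells fixed in 4% paraformaldehyde, DAPI-stained, then imaged and analyzed by high-content analysis. Mean ± SD of three experiments versus DMSO.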

[16] = Acute toxicity in C57BL/6 mouse assessed as liver tissue damage at 2 g/kg, po administered via gavage measured up to 14 days by HE staining based assay; format: organism-based; conditions: in vivo, 2000 mg/kg, 336 h, time <=14 day; how it was run: as §1
[17] = Acute toxicity in C57BL/6 mouse assessed as spleen tissue damage at 2 g/kg, po administered via gavage measured up to 14 days by HE staining based assay; format: organism-based; conditions: in vivo, 2000 mg/kg, 336 h, time <=14 day; how it was run: as §1

T3 sequence (Q13547 whole entry): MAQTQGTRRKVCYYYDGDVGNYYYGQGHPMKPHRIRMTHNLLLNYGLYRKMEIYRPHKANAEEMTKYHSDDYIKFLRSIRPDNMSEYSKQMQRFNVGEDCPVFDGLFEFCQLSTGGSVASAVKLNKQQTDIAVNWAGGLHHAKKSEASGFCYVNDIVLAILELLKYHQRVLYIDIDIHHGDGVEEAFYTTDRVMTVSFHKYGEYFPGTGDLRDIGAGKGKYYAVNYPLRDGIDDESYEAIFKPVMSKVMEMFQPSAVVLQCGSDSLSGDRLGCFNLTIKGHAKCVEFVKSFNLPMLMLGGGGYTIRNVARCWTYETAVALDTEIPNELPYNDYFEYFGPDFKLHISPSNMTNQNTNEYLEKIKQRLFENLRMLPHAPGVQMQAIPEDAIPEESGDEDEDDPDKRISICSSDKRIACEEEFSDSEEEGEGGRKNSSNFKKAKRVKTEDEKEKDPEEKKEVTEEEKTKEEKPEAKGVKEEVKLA

Work on Cc1ccc(-c2nc(CNc3ccc(C(=O)NO)cc3)n(-c3ccccc3)n2)s1 yielded an IC50 [1] of 0.349 µM, a Kd [2] of 0.0071 µM and a viability at 4 µM [3] of 79.3%. For the same molecule, the IC50 [4] was 0.0306 µM, the Activity [5] was “Non-Toxic” and the Activity [6] was “Non-Toxic”. The IC50 [7] was 3.94 µM, the Activity [8] was “Non-Toxic” and the Activity [9] was “Non-Toxic”. It also gave an IC50 [10] of 8.45 µM, an inhibition [11] of 30.1% and an Activity [12] of 1.96%. For the same molecule, the Activity [13] was “Non-Toxic”, the Activity [14] was 15.5% and the inhibition [15] was “Dose-Dependent Effect”. The Activity [16] was “Non-Toxic” and the Activity [17] was “Non-Toxic”.
